Results as given in ChEMBL document CHEMBL4689842, “EUbOPEN Chemogenomics Library wave 1” (2021).
Several values for one entry are separate records, joined by “and”; a condition that tells them apart may be missing. Equal values may be shown once.

Tested on: HEK-293T
Assay: Multiplex assay against HEK293T;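 as to Population Tubulin-Different-Phenotype (%): share of the cells with healthy nuclei that show this phenotype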
Assay type: toxicity, cell-based
Settings: human, 10 µM, compound concentration 10 uM
In short: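 Four dyes were applied at seeding to live cells: Hoechst33342, BioTracker Green Microtubule Cytoskeleton Dye, MitoTracker Red and Annexin V Alexa Fluor 680. Imaging after compound addition used a CQ1 microscope at 37°C and 5% CO2. CellPathfinder machine-learning gating then sorted cells into Hoechst high-intensity objects or normal cells, normal cells into healthy, pyknosed or fragmented nuclei, and pyknosed cells into mitotic or apoptotic, with tubulin, mitochondrial-mass and membrane-permeability phenotypes given as per cents of healthy-nucleus cells.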

## CNCc1ccccc1-c1csc([C@H](C)Nc2nc(C)nc3cc(OC)c(OC)cc23)c1 [BAY-294]
12 h, replicate 1
  Population Apoptotic (%): 83% and 29% and 42%
  Population Fragmented Nuclei (%): 16% and 15% and 12%
  Population Hoechst High Intensity Objects (%): 19% and 16% and 22%
  Population Normal (%): 80% and 83% and 77%
  Population Pyknosed Nuclei (%): 82% and 39% and 67%
  Population Tubulin-Different-Phenotype (%): 50% and 90% and 54%
  Total Cell Count: 623 and 618
12 h, replicate 2
  Population Mitochondria Different-Phenotype (%): 86% and 88% and 34%
  Population Normal (%): 88% and 95% and 96%
  Population Tubulin-Different-Phenotype (%): 71% and 72% and 98%
  Total Cell Count: 864 and 1201
24 h, replicate 1
  Population Apoptotic (%): 71% and 57% and 28%
  Population Fragmented Nuclei (%): 22% and 24% and 13%
  Population Hoechst High Intensity Objects (%): 14% and 18% and 13%
  Population Mitotic Cells (%): 28% and 42% and 72%
  Population Normal (%): 85% and 81% and 86%
  Population Pyknosed Nuclei (%): 77% and 61% and 26%
  Total Cell Count: 631 and 647
24 h, replicate 2
  Population Fragmented Nuclei (%): 8% and 5% and 12%
  Population Membrane Permeable-Phenotype (%): 11% and 30%
  Population Normal (%): 87% and 92% and 96%
  Population Tubulin-Different-Phenotype (%): 49% and 76% and 94%
  Total Cell Count: 903 and 1682
48 h, replicate 1
  Population Apoptotic (%): 79%
  Population Fragmented Nuclei (%): 31%
  Population Healthy Nuclei (%): 0%
  Population Hoechst High Intensity Objects (%): 18%
  Population Membrane Permeable-Phenotype (%): 0%
  Population Mitochondria Different-Phenotype (%): 100%
  Population Mitotic Cells (%): 20%
  Population Normal (%): 81%
  Population Pyknosed Nuclei (%): 68%
  Population Tubulin-Different-Phenotype (%): 100%
48 h, replicate 2
  Population Apoptotic (%): 96%
  Population Fragmented Nuclei (%): 17%
  Population Healthy Nuclei (%): 33%
  Population Hoechst High Intensity Objects (%): 6%
  Population Membrane Permeable-Phenotype (%): 6%
  Population Mitochondria Different-Phenotype (%): 87%
  Population Mitotic Cells (%): 3%
  Population Normal (%): 93%
  Population Pyknosed Nuclei (%): 49%
  Population Tubulin-Different-Phenotype (%): 96%
